Measured values taken from ChEMBL document CHEMBL4706594, “Targeting the aryl hydrocarbon receptor with a novel set of triarylmethanes” (Eur J Med Chem, 2020).

How the values were obtained:
HepG2 [1] = test: Cytotoxicity against human HepG2 cells harboring AhR assessed as reduction in cell viability at 0.1 to 10 uM measured for 24 to 72 hrs by MTT assay; type: cell-based; conditions: hepg2, 10 µM, dose lower 0.1 µM, time lower 24 hrs, dose upper 10 µM, time upper 72 hrs
Summary of the method: (§1)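 AhR-HepG2 cells were treated for 24–72 h with compounds at 0.1, 1.0, 5.0 and 10.0 µM, some also at 2.5 and 7.5 µM. MTT at 0.5 mg/mL was added and plates incubated at 37 °C. Formazan was dissolved in DMSO and absorbance read at 490 nm. Viability below 85% of vehicle counted as cytotoxic. One-way ANOVA with Dunnett's test; mean ± SEM, n≥3.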

[2] = target: T1, Aryl hydrocarbon receptor (Homo sapiens, UniProt P35869); test: Agonist activity at AhR in human HepG2 cells co-transfected with pSELECT-zeo-Lucia and CYP1A1 assessed as induction of receptor transactivation incubated for 24 hrs by luciferase reporter gene assay; type: cell-based
T1 sequence (P35869 whole entry): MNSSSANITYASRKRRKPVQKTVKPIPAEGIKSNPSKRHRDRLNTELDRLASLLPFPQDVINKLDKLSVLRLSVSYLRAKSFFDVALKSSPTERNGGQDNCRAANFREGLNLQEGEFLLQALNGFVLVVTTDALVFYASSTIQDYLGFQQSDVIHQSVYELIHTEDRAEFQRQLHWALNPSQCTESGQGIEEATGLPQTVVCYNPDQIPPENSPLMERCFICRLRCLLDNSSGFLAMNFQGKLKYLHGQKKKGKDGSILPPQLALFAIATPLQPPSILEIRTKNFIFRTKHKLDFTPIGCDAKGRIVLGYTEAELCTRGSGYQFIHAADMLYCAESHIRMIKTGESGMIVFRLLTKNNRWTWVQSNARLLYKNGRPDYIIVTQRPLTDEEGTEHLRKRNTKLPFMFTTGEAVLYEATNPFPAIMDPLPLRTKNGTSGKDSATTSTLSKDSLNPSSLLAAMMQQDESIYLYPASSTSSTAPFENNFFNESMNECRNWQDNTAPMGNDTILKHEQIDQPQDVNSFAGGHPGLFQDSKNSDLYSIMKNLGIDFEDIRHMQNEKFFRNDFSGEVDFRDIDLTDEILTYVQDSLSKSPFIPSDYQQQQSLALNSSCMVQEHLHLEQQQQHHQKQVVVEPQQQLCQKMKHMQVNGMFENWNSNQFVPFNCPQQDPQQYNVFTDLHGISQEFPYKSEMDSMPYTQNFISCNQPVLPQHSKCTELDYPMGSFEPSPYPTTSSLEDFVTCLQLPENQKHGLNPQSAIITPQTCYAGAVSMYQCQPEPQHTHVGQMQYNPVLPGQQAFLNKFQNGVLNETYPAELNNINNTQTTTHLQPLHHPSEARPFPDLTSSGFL

[3] = target: T1, Aryl hydrocarbon receptor; conditions: HepG2, human, 24 h, read-out: RUmax
[4] = target: T1, Aryl hydrocarbon receptor; conditions: HepG2, human, 24 h, read-out: RUmax; remark: listed apart in the source
HepG2 [5] = test: Cytotoxicity against human HepG2 cells harboring AhR assessed as reduction in cell viability at 0.1 to 10 uM measured after 24 hrs by MTT assay; type: cell-based; conditions: hepg2, 24 h, dose 0.1-10 µM; summary of the method: as §1
[6] = Cytotoxicity against human HepG2 cells harboring AhR assessed as reduction in cell viability at > 5 uM measured for 24 hrs by MTT assay relative to control; type: cell-based; conditions: read-out: INH; summary of the method: as §1
[7] = target: T1, Aryl hydrocarbon receptor; conditions: HepG2, human, 24 h, read-out: RUmax; remark: listed apart in the source
[8] = target: T1, Aryl hydrocarbon receptor; conditions: HepG2, human, 24 h, read-out: RUmax; remark: listed apart in the source
[9] = target: T1, Aryl hydrocarbon receptor; conditions: HepG2, human, 24 h, read-out: RUmax; remark: listed apart in the source
[10] = target: T1, Aryl hydrocarbon receptor; test: Antagonist activity at AhR in human HepG2 cells co-transfected with pSELECT-zeo-Lucia and CYP1A1 assessed as inhibition of FICZ-induced receptor transactivation at 30 uM incubated for 24 hrs by luciferase reporter gene assay relative to control; type: cell-based; conditions: hepg2, 24 h
[11] = target: T1, Aryl hydrocarbon receptor; test: Antagonist activity at AhR in human HepG2 cells assessed as inhibition of FICZ-induced AhR transcriptional activity incubated for 24 hrs by Quanti-Luc reagent based luminescence assay; type: cell-based

| Compound | EC50 [2] | activity at 10 µM [3] | inhibition at 10 µM [4] | also measured |
| --- | --- | --- | --- | --- |
| Oc1ccc(C(c2ccccn2)c2c(O)ccc3ccccc23)cc1 (stereo not drawn) |  |  |  | Activity (HepG2 [1]): Non-Toxic |
| COc1ccc(C(c2ccccn2)n2nnc3ccccc32)cc1 (stereo not drawn) | > 100 µM | 8.86% |  |  |
| COc1ccc(C(O)(c2ccccn2)c2ccc3ccccc3n2)cc1 (stereo not drawn) |  |  |  | Activity (HepG2 [1]): Non-Toxic |
| CC(=O)Oc1ccc(C(c2ccc(C)cc2)c2cccc[n+]2[O-])cc1 (stereo not drawn) | > 200 µM | 6.28% | 93.3% |  |
| COc1ccc(C(O)(c2ccc(C(F)(F)F)cc2)c2ccccn2)cc1 (stereo not drawn) | 52 µM | 26.6% |  | Activity (HepG2 [1]): Non-Toxic; Activity (HepG2 [5]): Toxic |
| CC(=O)Oc1ccc(C(c2ccccn2)c2c(OC(C)=O)ccc3ccccc23)cc1 (stereo not drawn) | > 200 µM | 5.17% | 144% |  |
| CC(=O)Oc1ccc(C(c2ccccn2)c2c[nH]c3ccccc23)cc1 (stereo not drawn) |  |  |  | Activity (HepG2 [1]): Non-Toxic |
| CC(=O)Oc1ccc(C(c2ccc(C(C)(C)C)cc2)c2ccccn2)cc1 (stereo not drawn) |  |  |  | cytotoxicity at 24 h [6]: 50%; inhibition at 1 µM [7]: 113%; activity at 1 µM [8]: 5.32% |
| Oc1ccccc1C(c1ccc(Br)cc1)c1ccccn1 (stereo not drawn) | > 1000 µM | 7.99% | 117% |  |
| Oc1ccc(C(c2ccc(Cl)cc2)c2ccccn2)cc1 (stereo not drawn) | > 100 µM | 6.59% |  |  |
| Oc1ccccc1C(c1ccc(F)cc1)c1ccccn1 (stereo not drawn) | > 1000 µM | 6.89% | 112% |  |
| CC(=O)Oc1ccc(C(c2ccc(C(C)(C)C)cc2)c2cccc[n+]2[O-])cc1 (stereo not drawn) |  |  |  | cytotoxicity at 24 h [6]: 50%; inhibition at 1 µM [7]: 120%; activity at 1 µM [8]: 6.1% |
| O=Cc1c2[nH]c3ccccc3c2cc2[nH]c3ccccc3c12 |  |  |  | Emax at 18 µM [9]: 100% |
| CC(=O)Oc1ccc(C(c2ccc(Cl)cc2)c2cccc[n+]2[O-])cc1 (stereo not drawn) | > 200 µM | 7.78% | 78.8% |  |
| CC(=O)Oc1ccc(C(c2ccc(Br)cc2)c2ccccn2)cc1 (stereo not drawn) | > 1000 µM | 6.32% | 143% |  |
| CC(=O)Oc1ccc(C(c2ccc(Cl)cc2)c2ccccn2)cc1 (stereo not drawn) | > 1000 µM | 6.26% | 128% |  |
| CC(=O)Oc1ccc(C(c2ccc(C)cc2)c2ccccn2)cc1 (stereo not drawn) | > 100 µM | 9.42% |  |  |
| CC(=O)Oc1ccc(C(c2ccc(C(F)(F)F)cc2)c2ccccn2)cc1 (stereo not drawn) |  |  |  | cytotoxicity at 24 h [6]: 50%; inhibition at 1 µM [7]: 117%; activity at 1 µM [8]: 7.71% |

| Compound | EC50 [2] | activity at 10 µM [3] | inhibition at 10 µM [4] | also measured |
| --- | --- | --- | --- | --- |
| COc1ccc(C(c2ccccn2)c2cccs2)cc1 (stereo not drawn) | > 50 µM | 10.5% | 137% | Activity (HepG2 [1]): Non-Toxic |
| CC(=O)Oc1ccc(C(c2ccccn2)n2nnc3ccccc32)cc1 (stereo not drawn) | > 100 µM | 9.23% | 142% |  |
| Oc1ccccc1C(c1ccc(Cl)cc1)c1ccccn1 (stereo not drawn) | > 1000 µM | 7.18% | 115% |  |
| Oc1ccc(C(c2ccccn2)c2cccs2)cc1 (stereo not drawn) |  |  |  | Activity (HepG2 [1]): Non-Toxic |
| Oc1ccc(C(c2ccc(F)cc2)c2ccccn2)cc1 (stereo not drawn) | > 400 µM | 7.79% |  |  |
| CC(=O)Oc1ccc(C(c2ccc(OC(C)=O)cc2)c2ccccn2)cc1 [BISACODYL] | > 1000 µM | 6.58% | 107% |  |
| CC(C)(C)c1ccc(C(c2ccccn2)c2ccccc2O)cc1 (stereo not drawn) | > 1000 µM | 6.81% |  |  |
| Cc1ccc(C(c2ccccn2)c2ccccc2O)cc1 (stereo not drawn) | > 100 µM | 6.93% | 114% |  |
| Cc1ccc(C(c2ccc(O)cc2)c2ccccn2)cc1 (stereo not drawn) | > 100 µM | 7.09% | 139% |  |
| COc1ccc(C(c2ccccn2)c2c[nH]c3ccccc23)cc1 (stereo not drawn) | 21.7 µM | 114% |  | Activity (HepG2 [1]): Non-Toxic |
| Cc1ccccc1/N=N/c1ccc(NC(=O)c2ccnn2C)c(C)c1 |  |  |  | RUmax [10]: 54.5%; IC50 [11]: 2430 nM |
| CC(=O)Oc1ccc(C(c2ccc(Br)cc2)c2cccc[n+]2[O-])cc1 (stereo not drawn) | > 100 µM | 8.8% | 106% |  |
| COc1ccc(C(c2ccccn2)c2c(O)ccc3ccccc23)cc1 (stereo not drawn) |  |  |  | Activity (HepG2 [1]): Non-Toxic |
| CC(C)(C)c1ccc(C(c2ccc(O)cc2)c2ccccn2)cc1 (stereo not drawn) |  |  |  | cytotoxicity at 24 h [6]: > 90%; inhibition at 1 µM [7]: 113%; activity at 1 µM [8]: 6.89% |
| CC(=O)Oc1ccc(C(c2ccc(F)cc2)c2ccccn2)cc1 (stereo not drawn) | > 100 µM | 8.77% | 118% |  |
| Oc1ccc(C(c2ccc(Br)cc2)c2ccccn2)cc1 (stereo not drawn) | > 100 µM | 7.71% |  |  |
| CC(=O)Oc1ccc(C(c2ccc(F)cc2)c2cccc[n+]2[O-])cc1 (stereo not drawn) | > 1000 µM | 6.51% | 92.4% |  |
